Assay outcomes from PubChem.
This is a sample that favours compounds with a hit; in the whole collection about 0.79% have one here.
PKA-R2B activ: PKA-R2B complex activation. P22694+P31323. PKA-R2B holoenzyme dissociation, Cy5-IP20 fluorescence polarization; R2B truncated from residue 108, S112A mutant; 0% DMSO only, 100% 113 µM cGMP. activation, % at 11.4 µM. 340,000 compounds, 0.079% hits;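 active means activation above a cutoff set at the mean over all compounds plus 3 SD, cut at about 18% in these data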;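 further: higher means more holoenzyme dissociation and a rise in polarization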
PKA-R1A activ: activators of PKA-R1A complex. 340,000 compounds, 0.083% hits. PKA-R1A dissociation, Cy5-IP20 fluorescence polarization; scaled: DMSO 0%, 113 µM cGMP 100%. P00514+P68181. activation, % at 11.4 µM;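 active means percent activation above the mean of all tested compounds plus 3 SD, cut at about 19% in these data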;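 further: higher means more PKAc released from R1A so a rise in polarization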
UCH37 inh: blocks the human deubiquitinase UCH37 | Q9Y5K5 | AID 588478 | inhibition, % (concentration not given with the values) | 330,000 compounds, 0.33% hits | purified proteasome/UCH37, Ub-AMC cleavage fluorescence;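 active means mean inhibition over replicate wells above about 20%, limit read from the data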;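 further: 0% = compound-free wells with enzyme and 100% = wells lacking proteasome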
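Reagent: Ub-AMC substrate; assay system: Proteasome-associated human UCH37 deubiquitinase; controls: no-proteasome and no-compound wells; read-out: % inhibition of Ub-AMC cleavage fluorescence; timing: 30 min preincubation with enzyme, 25 min cleavage at room temperature; signal: AMC fluorescence from Ub-AMC cleavage, excitation 355 nm, emission 460 nm; buffer or medium: Tris-HCl pH 7.4 plus ovalbumin, ATP-MgCl2, DTT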
Rin1-Abl PPI inh: human Rin1-Abl interaction inhibition | TR-FRET Rin1/Abl binding, biochemical | P00519+Q13671 | 360,000 compounds, 0.4% hits | inhibition, % at 7.35 µM; in the data active means inhibition above about 5%, passing the limit was not always enough
* = called active by the depositor; ! = repeats disagree.

Results for Cc1cccc(N2C(=O)N3[C@H]4c5ccccc5OC[C@@H]4[C@@H](c4ccccc4)[C@@]3(C)C2=O)c1 ?
PKA-R2B activ: 5.5; PKA-R1A activ: 2.4; UCH37 inh: 26.2*; Rin1-Abl PPI inh: 1.5

What do the screens show for `OCCN1CCN(c2ncnc3c2c(-c2ccccc2)cn3-c2ccc(F)cc2)CC1`?
PKA-R2B activ: 0.2; PKA-R1A activ: 10.3; UCH37 inh: 0.7; Rin1-Abl PPI inh: -1.5

Results for COc1ccc(C(=O)c2coc3ccc(OC(C)=O)cc23)cc1 ?
PKA-R2B activ: -4.4; PKA-R1A activ: 2.3; UCH37 inh: 2.3; Rin1-Abl PPI inh: 4.0

What do the screens show for `CCCN1C(=O)C2(C(C(=O)c3ccc(C)o3)=C(O)C(=O)N2CCCN2CCOCC2)c2ccccc21` (stereo not given)?
PKA-R2B activ: -0.1; PKA-R1A activ: 1.8; UCH37 inh: 20.8*; Rin1-Abl PPI inh: 0.8

What do the screens show for `N#CCO/N=C/C(=O)Nc1ccc(F)cc1F`?
PKA-R2B activ: -11.3; PKA-R1A activ: -8.0; Rin1-Abl PPI inh: -2.4

Results for CCC(C)S(=O)(=O)c1snnc1C (stereo not given) ?
PKA-R2B activ: -3.5; PKA-R1A activ: -1.4; UCH37 inh: 30.8*; Rin1-Abl PPI inh: 0.4

Results for Cc1cc[n+](-c2[nH]c(=O)sc2C=NNC([S-])=Nc2ccccc2)cc1 ?
UCH37 inh: 22.7*

What do the screens show for `Cc1cccc(NC2=CC(=NS(=O)(=O)c3cccs3)c3ccccc3C2=O)c1`?
UCH37 inh: 50.2*

How did Cc1nnc(N2CCCC(C(=O)NCc3ccc(OC(C)C)cc3)C2)c2nn(-c3ccccc3)c(C)c12 (stereo not given) do in these assays?
PKA-R2B activ: 7.1; PKA-R1A activ: -9.0; UCH37 inh: -92.7; Rin1-Abl PPI inh: 32.3*

Results for COCCNC(=O)c1cc2c(c(-c3cccc(-c4cc5ccccc5o4)c3)n1)[C@@H](CCO)N(S(=O)C(C)(C)C)C2 (stereo not given in full) ?
Rin1-Abl PPI inh: -5.3

How did Cc1cc(C)cc(-n2nnnc2-c2cn(C)nc2C(F)(F)F)c1 do in these assays?
PKA-R2B activ: -12.6; PKA-R1A activ: -18.9; UCH37 inh: -1.9; Rin1-Abl PPI inh: 7.5*

Results for Cc1ccc(NNC(=O)CCc2ccccc2)c(C)c1 ?
PKA-R2B activ: -3.6; PKA-R1A activ: -1.0; UCH37 inh: 1.0; Rin1-Abl PPI inh: -2.6

How did COc1ccc(NC(=O)COC(=O)c2ccc3ccccc3n2)cc1OC do in these assays?
PKA-R2B activ: 3.3; PKA-R1A activ: -13.4; UCH37 inh: 1.4; Rin1-Abl PPI inh: -3.4

Results for COC(=O)c1c[nH]n2c(=O)c(C(C)C)c(C)nc12 ?
PKA-R2B activ: -12.4; PKA-R1A activ: -2.3; UCH37 inh: 0.4; Rin1-Abl PPI inh: 2.2

What do the screens show for `O=S(=O)(c1ccccc1)C1(C2CC(c3ccccc3)=NO2)CC(O)C1` (stereo not given)?
PKA-R2B activ: -19.5; PKA-R1A activ: -11.7; UCH37 inh: 28.5*; Rin1-Abl PPI inh: 2.0

What do the screens show for `O=C(NC1=C(Nc2ccc(F)cc2)C(=O)c2ccccc2C1=O)c1ccc(Cl)cc1`?
PKA-R2B activ: -10.2; PKA-R1A activ: 2.8; UCH37 inh: 20.9*; Rin1-Abl PPI inh: -6.1

How did COc1ccc(Sc2ccccc2CN(C)C)cc1OC do in these assays?
PKA-R2B activ: 0.3; PKA-R1A activ: 1.3; UCH37 inh: 0.7; Rin1-Abl PPI inh: 4.8

How did Fc1ccc(C2CC(c3ccco3)=Nc3ccccc3S2)cc1 (stereo not given) do in these assays?
PKA-R2B activ: -5.2; PKA-R1A activ: -6.3; UCH37 inh: 0.1; Rin1-Abl PPI inh: 1.3

How did Nc1ccc(N)c(C(=O)O)c1 do in these assays?
PKA-R2B activ: 3.4; PKA-R1A activ: -8.0; Rin1-Abl PPI inh: 13.2*

How did O=C(NN=Cc1ccc(N2CCOCC2)c([N+](=O)[O-])c1)c1ccc(F)cc1 do in these assays?
UCH37 inh: 5.4

What do the screens show for `O=C(O)c1cccc(Cn2c(Cl)c(C=NNC(=O)c3cc4ccccc4cc3O)sc2=O)c1`?
UCH37 inh: 22.4*

Results for O=C(O)C1Nc2ccc(Br)cc2C2C=CCC12 (stereo not given) ?
PKA-R2B activ: 9.2; PKA-R1A activ: 3.5; UCH37 inh: 10.6; Rin1-Abl PPI inh: 6.2*

Results for CCOc1ccccc1CN1CCNC(=O)C1CC(=O)N(C)Cc1nonc1C (stereo not given) ?
PKA-R2B activ: -1.9; PKA-R1A activ: 2.0; Rin1-Abl PPI inh: 0.5

Results for C=CCn1c(CCNC(=O)c2ccc(Cl)c(Cl)c2)nnc1SCCOc1ccc(OC)cc1 ?
PKA-R2B activ: -9.7; PKA-R1A activ: -3.0; UCH37 inh: 0.2; Rin1-Abl PPI inh: 1.9

What do the screens show for `CC1(c2nnc(-c3cccc(Cl)c3)o2)CC(c2ccc(Br)cc2)=NO1` (stereo not given)?
PKA-R2B activ: 5.6; PKA-R1A activ: -1.6; UCH37 inh: 0.0; Rin1-Abl PPI inh: 0.0

What do the screens show for `Cc1cc(/C=C(\C#N)C(=O)O)c(C)n1C1CC1`?
PKA-R2B activ: 2.2; PKA-R1A activ: -2.7; UCH37 inh: 20.7*; Rin1-Abl PPI inh: 0.0

Results for CCOC(=O)c1c(C)nc2c(c1-c1ccccc1)C(=O)c1ccccc1-2 ?
PKA-R2B activ: 9.8; PKA-R1A activ: 19.8*; UCH37 inh: 2.7; Rin1-Abl PPI inh: 0.7

What do the screens show for `O=C(COC(=O)CCc1c[nH]c(=O)[nH]1)Nc1cccc(Cl)c1`?
PKA-R2B activ: 0.8; PKA-R1A activ: 1.9; UCH37 inh: -1.9; Rin1-Abl PPI inh: 11.1*

How did O=C1CC(c2ccc3c(c2)OCO3)CN1 (stereo not given) do in these assays?
PKA-R2B activ: 1.9; PKA-R1A activ: -2.0; UCH37 inh: 27.1*; Rin1-Abl PPI inh: 3.6

What do the screens show for `CC(=O)N(/N=C1\Sc2ccccc2C1=O)c1ccccc1C`?
PKA-R2B activ: 9.9; PKA-R1A activ: -0.2; Rin1-Abl PPI inh: -1.7

How did C[C@H]1c2cccc(O)c2C(O)=C2C(=O)[C@]3(O)C(O)=C(C(N)=O)C(=O)[C@@H](N(C)C)[C@@H]3[C@@H](O)[C@@H]21 do in these assays?
PKA-R2B activ: -10.7; PKA-R1A activ: -7.1; UCH37 inh: 2.2; Rin1-Abl PPI inh: 5.0

How did CC(C)C(OC(=O)C1CCCO1)C(=O)NC1CCCC1 (stereo not given) do in these assays?
PKA-R2B activ: -0.1; PKA-R1A activ: 4.6; UCH37 inh: 2.7; Rin1-Abl PPI inh: -0.1

How did COc1ccc(OC)c(NC(=O)c2cc(-c3ccc(F)cc3OC(C)C)n[nH]2)c1 do in these assays?
Rin1-Abl PPI inh: -1.2

Results for Nc1ccc(Br)c2cccnc12 ?
PKA-R2B activ: -14.0; PKA-R1A activ: 5.8; UCH37 inh: 25.1*; Rin1-Abl PPI inh: 1.8
